According to paper PMC9078286 (RSC Advances, 2018):

Format: in vivo, Sprague-Dawley rats
Conditions: for T max / half-life: Normal rats, oral Gandi capsule 80 mg kg^-1, plasma, n = 6, mean ± SD; for concentration at 2 h / half-life: male, Sprague-Dawley, rat, plasma, po; for concentration at 2 h: 80 mg kg^-1 Gandi capsule; for half-life: 80 mg/kg, T 1/2 z
Summary of the method: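 Diabetes was induced by a single ip STZ dose of 45 mg kg−1 in citrate buffer (0.1 mol L−1, pH 4.5), with blood glucose >16.7 mmol L−1 after 1 week; rats were dosed on day 10. Rats were fasted 12 h, then given capsule contents in 0.3% CMC-Na orally; n = 6/group. Plasma was sampled 0–48 h, precipitated with IS in methanol and analysed by positive-ion LC-MS/MS; results are mean ± SD, compared by t-test.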

| T max [h] | concentration at 2 h [ng/mL] | half-life [h] | Time after oral administration in which the compound can be detected in plasma (oral Gandi capsule, rat plasma, quick elimination phase) [h] | Compound |
| --- | --- | --- | --- | --- |
| 1.50 ± 1.40 | 723 | 9.45 ± 2.87 |  | O=C(O)[C@H]1O[C@@H](Oc2cc3oc(-c4ccccc4)cc(=O)c3c(O)c2O)[C@H](O)[C@@H](O)[C@@H]1O [Baicalin, baicalin] |
| 1.25 ± 0.35 | 42.6 | 0.46 ± 0.38 | ≤ 2.5 | COC(=O)C1=CO[C@@H](O[C@@H]2O[C@H](CO)[C@@H](O)[C@H](O)[C@H]2O)[C@@H]2[C@@H](C)[C@@H](O)C[C@H]12 [Loganin, loganin] |
|  | 54.9 | 1.52 ± 0.25 |  | COc1c(O)cc(O)c2c(=O)cc(-c3ccccc3)oc12 [Wogonin, wogonin] |
